ChEMBL document CHEMBL4024752, “Noncovalent Protein Arginine Deiminase (PAD) Inhibitors Are Efficacious in Animal Models of Multiple Sclerosis” (J Med Chem, 2017)
Activity calls are given as the source filed them. The rule behind the calls is not given here.

Legend:
Mus musculus [1] = assay: Antiinflammatory activity in MOG (35 to 55 residues)-induced C57BL/6 mouse autoimmune encephalomyelitis model assessed as improvement in physical disability at 50 mg/kg, ip administered daily measured on day 35 post immunization; format: functional, organism-based
In short: (§1)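 Female C57BL/6 mice, 8 weeks old, were immunized s.c. with 100 µg MOG peptide in CFA, plus 400 ng pertussis toxin i.p. at immunization and again at 48 h. Daily i.p. dosing at 50 mg/kg in PBS (pH 7.5) began at clinical score 2 and continued up to 60 days. Controls got an equal volume of PBS (n=5 vs 7). Clinical score and body weight were recorded daily.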

Mus musculus [2] = assay: Antiinflammatory activity in MOG (35 to 55 residues)-induced C57BL/6 mouse autoimmune encephalomyelitis model assessed as survival rate at 50 mg/kg, ip administered daily up to 60 days (reference value: 80%); format: functional; conditions: C57BL/6, ip, 1440 h
Mus musculus [3] = assay: Antiinflammatory activity in MOG (35 to 55 residues)-induced C57BL/6 mouse autoimmune encephalomyelitis model assessed as reduction in inflammation in spinal cord at 50 mg/kg, ip administered daily measured at day 60 post immunization; format: functional, organism-based; conditions: in the assay text read “brain” for “spinal cord”
In short: (§2)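 MOG/CFA-immunized female C57BL/6 mice were treated daily at 50 mg/kg i.p. in PBS from score 2 for up to 60 days; controls received PBS. At study end, brain and spinal cord sections were stained with H&E and Luxol Fast Blue. Inflammation was quantified as inflamed area over total tissue area by positive pixel count.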

Mus musculus [4] = assay: Antiinflammatory activity in MOG (35 to 55 residues)-induced C57BL/6 mouse autoimmune encephalomyelitis model assessed as reduction in lesions in cerebellum at 50 mg/kg, ip administered daily up to 60 days by LFB/H and E staining based assay; format: functional, organism-based; in short: as §2
Mus musculus [5] = assay: Antiinflammatory activity in MOG (35 to 55 residues)-induced C57BL/6 mouse autoimmune encephalomyelitis model assessed as reduction in lesions in olfactory tract at 50 mg/kg, ip administered daily up to 60 days by LFB/H and E staining based assay; format: functional, organism-based; in short: as §2
Mus musculus [6] = assay: Antiinflammatory activity in MOG (35 to 55 residues)-induced C57BL/6 mouse autoimmune encephalomyelitis model assessed as reduction in lesions in internal capsule at 50 mg/kg, ip administered daily by LFB/H and E staining based assay; format: functional, organism-based; in short: as §2
Mus musculus [7] = assay: Antiinflammatory activity in MOG (35 to 55 residues)-induced C57BL/6 mouse autoimmune encephalomyelitis model assessed as reduction in accumulation of CD3 positive T-cells in brain at 50 mg/kg, ip administered daily up to 60 days by immunohistochemistry; format: functional, organism-based
In short: (§3)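 MOG/CFA-immunized female C57BL/6 mice were dosed daily at 50 mg/kg i.p. in PBS from score 2 for up to 60 days; PBS controls n=5, treated n=7. Brain sections were immunostained with anti-CD3. Stained cells per µm² were averaged over randomly selected areas.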

Mus musculus [8] = assay: Antiinflammatory activity in MOG (35 to 55 residues)-induced C57BL/6 mouse autoimmune encephalomyelitis model assessed as reduction in accumulation of CD3 positive T-cells in internal capsule at 50 mg/kg, ip administered daily up to 60 days by immunohistochemistry; format: functional, organism-based; in short: as §3
Mus musculus [9] = assay: Antiinflammatory activity in MOG (35 to 55 residues)-induced C57BL/6 mouse autoimmune encephalomyelitis model assessed as reduction in accumulation of CD3 positive T-cells in cerebellum at 50 mg/kg, ip administered daily up to 60 days by immunohistochemistry; format: functional, organism-based; in short: as §3
[10] = Elimination rate constant in C57BL/6 mouse serum at 50 mg/kg, ip administered as single dose measured up to 360 mins by UPLC-MS analysis; format: ADME, organism-based
In short: (§4)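 Healthy female C57BL/6 mice (n = 27, 18–22 g) received one i.p. dose of 50 mg/kg, given as a 10 mg/mL aqueous solution (equimolar HCl, pH raised to 6 with NaHCO3). Blood and brain were sampled at 0, 5, 15, 30, 45, 60, 120, 240 and 360 min, 3 mice per time point. Samples were spiked with benzophenone internal standard, lyophilized, extracted into methanol, and quantified by C18 UPLC-MS.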

[11] = Half life in C57BL/6 mouse serum at 50 mg/kg, ip administered as single dose by UPLC-MS analysis; format: ADME, organism-based; in short: as §4
[12] = Cmax in C57BL/6 mouse serum at 50 mg/kg, ip administered as single dose measured up to 360 mins by UPLC-MS analysis; format: ADME, organism-based; design: dose 50 mg/kg, route intraperitoneal; in short: as §4
[13] = Tmax in C57BL/6 mouse serum at 50 mg/kg, ip administered as single dose measured up to 360 mins by UPLC-MS analysis; format: ADME, organism-based; in short: as §4
[14] = AUC (0 to 360 mins) in C57BL/6 mouse serum at 50 mg/kg, ip administered as single dose by UPLC-MS analysis; format: ADME, organism-based; design: dose 50 mg/kg, time < 6 hr, route intraperitoneal; in short: as §4
[15] = Elimination rate constant in C57BL/6 mouse brain at 50 mg/kg, ip administered as single dose measured up to 360 mins by UPLC-MS analysis; format: ADME, organism-based; in short: as §4
[16] = Half life in C57BL/6 mouse brain at 50 mg/kg, ip administered as single dose by UPLC-MS analysis; format: ADME, organism-based; in short: as §4
[17] = Cmax in C57BL/6 mouse brain at 50 mg/kg, ip administered as single dose measured up to 360 mins by UPLC-MS analysis; format: ADME, organism-based; design: dose 50 mg/kg, route intraperitoneal; in short: as §4
[18] = Tmax in C57BL/6 mouse brain at 50 mg/kg, ip administered as single dose measured up to 360 mins by UPLC-MS analysis; format: ADME, organism-based; in short: as §4
[19] = AUC (0 to 360 mins) in C57BL/6 mouse brain at 50 mg/kg, ip administered as single dose by UPLC-MS analysis; format: ADME, organism-based; design: time < 6 hr, dose 50 mg/kg, route intraperitoneal; in short: as §4
Mus musculus [20] = assay: Toxicity in MOG (35 to 55 residues)-induced C57BL/6 mouse autoimmune encephalomyelitis model assessed as bdoy weight cahnges at 50 mg/kg, ip administered daily up to 60 days; format: organism-based; conditions: in vivo, 1440 h; in short: as §1
[21] = target: Protein-arginine deiminase type-4 (Homo sapiens, UniProt Q9UM07); assay: Inhibition of full length human GST-tagged PAD4 expressed in baculovirus infected Sf9 insect cells preincubated for 30 mins followed by substrate addition measured after 30 mins
[22] = target: T1, Protein-arginine deiminase type-1 (Homo sapiens, UniProt Q9ULC6); assay: Inhibition of full length human GST-tagged PAD1 expressed in baculovirus infected Sf9 insect cells preincubated for 30 mins followed by substrate addition measured after 30 mins
T1 sequence (Q9ULC6 whole entry): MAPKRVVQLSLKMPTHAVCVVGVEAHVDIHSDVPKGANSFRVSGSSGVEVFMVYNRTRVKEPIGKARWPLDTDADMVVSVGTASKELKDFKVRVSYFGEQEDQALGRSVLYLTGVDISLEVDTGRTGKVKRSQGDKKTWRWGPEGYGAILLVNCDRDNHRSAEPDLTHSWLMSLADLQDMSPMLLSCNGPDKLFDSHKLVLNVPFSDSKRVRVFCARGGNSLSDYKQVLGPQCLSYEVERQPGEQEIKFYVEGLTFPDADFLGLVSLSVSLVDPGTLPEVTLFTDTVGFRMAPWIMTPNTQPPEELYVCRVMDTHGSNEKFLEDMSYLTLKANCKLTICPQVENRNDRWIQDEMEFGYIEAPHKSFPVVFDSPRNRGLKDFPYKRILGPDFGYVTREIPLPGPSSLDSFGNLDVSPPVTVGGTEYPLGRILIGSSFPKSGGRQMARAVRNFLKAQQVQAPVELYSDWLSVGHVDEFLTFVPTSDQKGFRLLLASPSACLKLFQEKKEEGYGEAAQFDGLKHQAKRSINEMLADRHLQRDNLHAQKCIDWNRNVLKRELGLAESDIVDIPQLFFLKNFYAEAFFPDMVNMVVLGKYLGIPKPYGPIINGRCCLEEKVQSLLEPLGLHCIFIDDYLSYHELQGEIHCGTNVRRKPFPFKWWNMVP
In short: (§5)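 Colorimetric citrulline assay at 37 °C in 100 mM Tris, 100 mM NaCl, 10 mM CaCl2, 5 mM DTT, pH 7.5, with about 5% DMSO. Enzyme (hPAD1 50 nM, mPAD2 100 nM) was preincubated with inhibitor (0.1–10 mM) for 30 min. Substrate was then added at 5 mM final for a further 30 min. Diacetyl monoxime/thiosemicarbazide reagent was added, samples were boiled 15 min, and A530 was read.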

[23] = target: Protein-arginine deiminase type-2 (Mus musculus, UniProt Q08642); assay: Inhibition of full length mouse GST-tagged PAD2 expressed in baculovirus infected Sf9 insect cells preincubated for 30 mins followed by substrate addition measured after 30 mins; in short: as §5
Chain of Protein-arginine deiminase type-2 (Q08642 whole entry): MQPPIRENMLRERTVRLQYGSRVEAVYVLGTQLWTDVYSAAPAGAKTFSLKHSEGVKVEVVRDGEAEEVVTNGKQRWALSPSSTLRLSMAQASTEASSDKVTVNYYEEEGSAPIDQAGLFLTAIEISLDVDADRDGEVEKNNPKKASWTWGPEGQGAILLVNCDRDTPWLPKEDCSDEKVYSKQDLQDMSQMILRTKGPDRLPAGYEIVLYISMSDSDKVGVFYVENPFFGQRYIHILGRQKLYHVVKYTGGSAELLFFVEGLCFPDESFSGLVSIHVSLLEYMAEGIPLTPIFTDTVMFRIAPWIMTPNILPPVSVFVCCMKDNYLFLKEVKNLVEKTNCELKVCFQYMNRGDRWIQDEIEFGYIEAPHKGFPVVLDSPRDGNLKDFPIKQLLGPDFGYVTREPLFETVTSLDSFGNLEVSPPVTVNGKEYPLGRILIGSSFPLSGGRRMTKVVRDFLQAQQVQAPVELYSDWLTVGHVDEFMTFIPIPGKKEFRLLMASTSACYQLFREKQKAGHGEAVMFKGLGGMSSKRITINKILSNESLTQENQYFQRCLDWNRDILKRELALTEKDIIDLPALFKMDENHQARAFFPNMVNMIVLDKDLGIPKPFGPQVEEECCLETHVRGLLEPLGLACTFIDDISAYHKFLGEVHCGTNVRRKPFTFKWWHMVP

Chain of Protein-arginine deiminase type-4 (Q9UM07 whole entry): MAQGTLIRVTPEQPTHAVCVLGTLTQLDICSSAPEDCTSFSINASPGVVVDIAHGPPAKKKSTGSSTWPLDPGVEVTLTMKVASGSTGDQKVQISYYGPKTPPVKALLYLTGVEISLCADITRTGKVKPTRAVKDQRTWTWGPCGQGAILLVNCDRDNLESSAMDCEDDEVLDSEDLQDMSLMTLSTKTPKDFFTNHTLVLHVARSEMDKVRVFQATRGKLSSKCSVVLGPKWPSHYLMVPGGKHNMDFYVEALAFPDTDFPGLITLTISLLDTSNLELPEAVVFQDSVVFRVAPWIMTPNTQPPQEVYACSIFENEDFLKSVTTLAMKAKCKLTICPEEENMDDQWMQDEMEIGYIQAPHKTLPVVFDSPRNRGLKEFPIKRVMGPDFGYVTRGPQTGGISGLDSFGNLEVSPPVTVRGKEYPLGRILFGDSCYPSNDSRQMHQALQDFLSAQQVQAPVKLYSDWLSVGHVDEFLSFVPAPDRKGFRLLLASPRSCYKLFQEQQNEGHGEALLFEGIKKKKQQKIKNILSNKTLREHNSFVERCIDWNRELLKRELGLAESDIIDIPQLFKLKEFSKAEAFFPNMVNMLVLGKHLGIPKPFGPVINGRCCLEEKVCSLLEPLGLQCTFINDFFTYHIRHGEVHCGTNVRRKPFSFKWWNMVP

SMILES: Cl.Cn1cccc1C(=O)N[C@@H](CCn1ccnc1)C(=O)NCc1ccccc1
- Activity (Mus musculus [1]): Active
- survival at 50 mg/kg (Mus musculus [2]): 100%
- Activity (Mus musculus [3]): Active
- Activity (Mus musculus [4]): Active
- Activity (Mus musculus [5]): Active
- Activity (Mus musculus [6]): Active
- Activity (Mus musculus [7]): Active
- Activity (Mus musculus [8]): Active
- Activity (Mus musculus [9]): Active
- k el at 6 h [10]: 0.000333 s⁻¹
- half-life [11]: 34.8 min
- Cmax [12]: 12 µg/mL
- Tmax [13]: 15 min
- AUC(0-t) at 6 h [14]: 8.46 µg·h/mL
- k el at 6 h [15]: 0.0003 s⁻¹
- half-life [16]: 38.5 min
- Cmax [17]: 0.17 µg/mL
- Tmax [18]: 15 min
- AUC(0-t) at 6 h [19]: 0.105 µg·h/mL
- Activity (Mus musculus [20]): Non-Toxic

SMILES: O=C(N[C@@H](CCn1ccnn1)C(=O)NCc1ccccc1)c1ccco1
- Ki [21]: 2820 µM
- Ki [22]: 1090 µM
- Ki [23]: 282 µM

SMILES: Cn1cccc1C(=O)N[C@@H](CCn1ccnn1)C(=O)NCc1ccccc1
- Ki [22]: 112 µM
- Ki [23]: 71 µM
